Results taken from ChEMBL document CHEMBL1142672 (J Med Chem, 2005).
Activity calls are given as the source filed them. The calls are words filed in the database; no cut-off is given here.

Biological target: Phosphodiesterase 3 (Homo sapiens) (UniProt Q14432+Q13370)
Assay: Inhibition of [3H]cAMP binding to human phosphodiesterase 3 at 30 uM; Inactive
Type: protein assay
Method in brief: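 Enzyme isolated from freshly collected human platelets. [3H]cAMP SPA kit assay, substrate at 200 nM (near Km under assay conditions). Compounds tested at 30 µM.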

Row | SMILES | Effect
1 | CCNc1ncn(Cc2ccc(OC)c(OC3CCCC3)c2)c2nc(C(C)C)nc1-2 | inactive
2 | COc1ccc(Cn2cnc(N)c3nc(C(C)(C)COc4ccc(C(=O)O)cc4)nc2-3)cc1OC1CCCC1 | inactive
3 | COc1cccc(OC[C@H](C)c2nc3c(N)ncn(Cc4ccc(OC)c(OC5CCCC5)c4)c-3n2)c1 | inactive

Second part, the compound after the results:

Row | Effect | SMILES
4 | inactive | COC(=O)c1ccc(OCC(C)(C)c2nc3c(N)ncn(Cc4ccc(OC)c(OC5CCCC5)c4)c-3n2)cc1
5 | inactive | COc1ccc(Cn2cnc(N)c3nc(C(C)(C)COc4ccc(C(N)=O)cc4)nc2-3)cc1OC1CCCC1

Biological target: cGMP-specific 3',5'-cyclic phosphodiesterase (Homo sapiens) (UniProt O76074)
Assay: Inhibition of [3H]cGMP binding to human Phosphodiesterase 5 at 30 uM; Inactive

Row | SMILES | Effect
6 | CCNc1ncn(Cc2ccc(OC)c(OC3CCCC3)c2)c2nc(C(C)C)nc1-2 | inactive
7 | COc1ccc(Cn2cnc(N)c3nc(C(C)(C)COc4ccc(C(=O)O)cc4)nc2-3)cc1OC1CCCC1 | inactive
8 | COc1cccc(OC[C@H](C)c2nc3c(N)ncn(Cc4ccc(OC)c(OC5CCCC5)c4)c-3n2)c1 | inactive

Second part, the compound after the results:

Row | Effect | SMILES
9 | inactive | COC(=O)c1ccc(OCC(C)(C)c2nc3c(N)ncn(Cc4ccc(OC)c(OC5CCCC5)c4)c-3n2)cc1
10 | inactive | COc1ccc(Cn2cnc(N)c3nc(C(C)(C)COc4ccc(C(N)=O)cc4)nc2-3)cc1OC1CCCC1

Biological target: T1, 3',5'-cyclic-AMP phosphodiesterase 4D (Homo sapiens, UniProt Q08499)
T1 sequence (Q08499 whole entry): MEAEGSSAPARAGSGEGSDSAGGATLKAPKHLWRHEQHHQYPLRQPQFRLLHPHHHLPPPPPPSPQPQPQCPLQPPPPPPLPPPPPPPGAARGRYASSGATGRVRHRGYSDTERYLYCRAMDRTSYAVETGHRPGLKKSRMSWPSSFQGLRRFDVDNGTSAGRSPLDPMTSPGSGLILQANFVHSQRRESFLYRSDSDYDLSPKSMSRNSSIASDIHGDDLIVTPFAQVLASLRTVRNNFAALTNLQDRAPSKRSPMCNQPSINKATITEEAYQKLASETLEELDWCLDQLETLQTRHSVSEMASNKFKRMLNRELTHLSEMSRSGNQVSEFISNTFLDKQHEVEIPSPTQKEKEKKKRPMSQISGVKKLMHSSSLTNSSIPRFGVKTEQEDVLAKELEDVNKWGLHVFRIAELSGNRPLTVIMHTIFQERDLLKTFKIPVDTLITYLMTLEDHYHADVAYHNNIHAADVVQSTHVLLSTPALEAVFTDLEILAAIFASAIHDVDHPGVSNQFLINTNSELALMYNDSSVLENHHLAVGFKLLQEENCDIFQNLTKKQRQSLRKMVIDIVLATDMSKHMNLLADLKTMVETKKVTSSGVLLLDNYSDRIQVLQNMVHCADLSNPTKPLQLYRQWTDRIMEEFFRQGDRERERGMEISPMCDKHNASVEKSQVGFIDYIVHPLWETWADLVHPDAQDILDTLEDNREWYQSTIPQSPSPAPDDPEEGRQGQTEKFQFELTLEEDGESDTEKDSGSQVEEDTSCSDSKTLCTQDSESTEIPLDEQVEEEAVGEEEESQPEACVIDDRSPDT
Assay: Inhibition of [3H]cAMP binding to recombinant human Phosphodiesterase 4D5 (PDE4D5) in baculovirus expression system

Row | SMILES | Ki [µM]
11 | CC1CC(=O)NN=C1c1ccc(-n2ccnc2)cc1 (stereo not given) [CI-930] | > 50
12 | CCNc1ncn(Cc2ccc(OC)c(OC3CCCC3)c2)c2nc(C(C)C)nc1-2 | 0.141
13 | COc1ccc(Cn2cnc(N)c3nc(C(C)(C)COc4ccc(C(=O)O)cc4)nc2-3)cc1OC1CCCC1 | > 50
14 | COc1cccc(OC[C@H](C)c2nc3c(N)ncn(Cc4ccc(OC)c(OC5CCCC5)c4)c-3n2)c1 | 0.322

The next compounds have a lower Ki than those just listed; values first:

Row | Ki [µM] | SMILES
15 | 0.0055 | COC(=O)c1ccc(OCC(C)(C)c2nc3c(N)ncn(Cc4ccc(OC)c(OC5CCCC5)c4)c-3n2)cc1
16 | 0.0049 | COc1ccc(Cn2cnc(N)c3nc(C(C)(C)COc4ccc(C(N)=O)cc4)nc2-3)cc1OC1CCCC1

Biological target: T1, 3',5'-cyclic-AMP phosphodiesterase 4D
Assay: Inhibition of [3H]cAMP binding to recombinant human Phosphodiesterase 4DE (PDE4DE) in baculovirus expression system

Row | SMILES | Ki [µM]
17 | CC1CC(=O)NN=C1c1ccc(-n2ccnc2)cc1 (stereo not given) [CI-930] | > 50
18 | CCNc1ncn(Cc2ccc(OC)c(OC3CCCC3)c2)c2nc(C(C)C)nc1-2 | 2.89
19 | COc1ccc(Cn2cnc(N)c3nc(C(C)(C)COc4ccc(C(=O)O)cc4)nc2-3)cc1OC1CCCC1 | > 50
20 | COc1cccc(OC[C@H](C)c2nc3c(N)ncn(Cc4ccc(OC)c(OC5CCCC5)c4)c-3n2)c1 | 5.05

Second part, the compound after the results:

Row | Ki [µM] | SMILES
21 | 0.246 | COC(=O)c1ccc(OCC(C)(C)c2nc3c(N)ncn(Cc4ccc(OC)c(OC5CCCC5)c4)c-3n2)cc1
22 | 0.312 | COc1ccc(Cn2cnc(N)c3nc(C(C)(C)COc4ccc(C(N)=O)cc4)nc2-3)cc1OC1CCCC1

Biological target: 3',5'-cyclic-AMP phosphodiesterase 4B (Homo sapiens, UniProt Q07343)
Sequence (Q07343 whole entry): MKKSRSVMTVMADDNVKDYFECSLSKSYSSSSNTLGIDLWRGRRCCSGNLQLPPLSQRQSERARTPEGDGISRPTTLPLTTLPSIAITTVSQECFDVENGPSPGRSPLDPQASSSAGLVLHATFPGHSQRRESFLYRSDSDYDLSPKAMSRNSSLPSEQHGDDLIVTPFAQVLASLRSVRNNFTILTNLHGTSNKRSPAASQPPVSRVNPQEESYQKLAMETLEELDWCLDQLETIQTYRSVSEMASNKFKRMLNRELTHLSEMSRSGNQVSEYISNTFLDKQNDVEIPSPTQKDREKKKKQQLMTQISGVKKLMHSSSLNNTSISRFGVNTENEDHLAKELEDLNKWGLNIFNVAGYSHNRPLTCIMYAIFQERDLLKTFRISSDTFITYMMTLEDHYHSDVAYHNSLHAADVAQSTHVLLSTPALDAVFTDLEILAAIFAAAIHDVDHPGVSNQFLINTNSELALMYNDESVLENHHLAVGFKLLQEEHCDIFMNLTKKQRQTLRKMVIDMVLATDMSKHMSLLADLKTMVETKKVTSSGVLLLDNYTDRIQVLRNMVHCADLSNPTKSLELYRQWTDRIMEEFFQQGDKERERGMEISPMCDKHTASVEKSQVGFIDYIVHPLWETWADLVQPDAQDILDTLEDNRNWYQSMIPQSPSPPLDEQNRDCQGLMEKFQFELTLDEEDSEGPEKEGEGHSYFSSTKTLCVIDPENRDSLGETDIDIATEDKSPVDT
Assay: Inhibition of [3H]cAMP binding to recombinant human Phosphodiesterase 4BL (PDE4BL) in baculovirus expression system

Row | SMILES | Ki [µM]
23 | CC1CC(=O)NN=C1c1ccc(-n2ccnc2)cc1 (stereo not given) [CI-930] | > 50
24 | CCNc1ncn(Cc2ccc(OC)c(OC3CCCC3)c2)c2nc(C(C)C)nc1-2 | 0.27
25 | COc1ccc(Cn2cnc(N)c3nc(C(C)(C)COc4ccc(C(=O)O)cc4)nc2-3)cc1OC1CCCC1 | > 50
26 | COc1cccc(OC[C@H](C)c2nc3c(N)ncn(Cc4ccc(OC)c(OC5CCCC5)c4)c-3n2)c1 | 0.43

Second part, the compound after the results:

Row | Ki [µM] | SMILES
27 | 0.0052 | COC(=O)c1ccc(OCC(C)(C)c2nc3c(N)ncn(Cc4ccc(OC)c(OC5CCCC5)c4)c-3n2)cc1
28 | 0.0076 | COc1ccc(Cn2cnc(N)c3nc(C(C)(C)COc4ccc(C(N)=O)cc4)nc2-3)cc1OC1CCCC1

Biological target: T1, 3',5'-cyclic-AMP phosphodiesterase 4D
Assay: Inhibition of [3H]cAMP binding to recombinant human Phosphodiesterase 4D3 (PDE4D3) in baculovirus expression system

Row | SMILES | Ki [µM]
29 | CC1CC(=O)NN=C1c1ccc(-n2ccnc2)cc1 (stereo not given) [CI-930] | > 50
30 | CCNc1ncn(Cc2ccc(OC)c(OC3CCCC3)c2)c2nc(C(C)C)nc1-2 | 0.172
31 | COc1ccc(Cn2cnc(N)c3nc(C(C)(C)COc4ccc(C(=O)O)cc4)nc2-3)cc1OC1CCCC1 | 4.3
32 | COc1cccc(OC[C@H](C)c2nc3c(N)ncn(Cc4ccc(OC)c(OC5CCCC5)c4)c-3n2)c1 | 0.493

Continued, values first:

Row | Ki [µM] | SMILES
33 | 0.003 | COC(=O)c1ccc(OCC(C)(C)c2nc3c(N)ncn(Cc4ccc(OC)c(OC5CCCC5)c4)c-3n2)cc1
34 | 0.008 | COc1ccc(Cn2cnc(N)c3nc(C(C)(C)COc4ccc(C(N)=O)cc4)nc2-3)cc1OC1CCCC1

Biological target: 3',5'-cyclic-AMP phosphodiesterase 4A (Homo sapiens, UniProt P27815)
Sequence (P27815 whole entry): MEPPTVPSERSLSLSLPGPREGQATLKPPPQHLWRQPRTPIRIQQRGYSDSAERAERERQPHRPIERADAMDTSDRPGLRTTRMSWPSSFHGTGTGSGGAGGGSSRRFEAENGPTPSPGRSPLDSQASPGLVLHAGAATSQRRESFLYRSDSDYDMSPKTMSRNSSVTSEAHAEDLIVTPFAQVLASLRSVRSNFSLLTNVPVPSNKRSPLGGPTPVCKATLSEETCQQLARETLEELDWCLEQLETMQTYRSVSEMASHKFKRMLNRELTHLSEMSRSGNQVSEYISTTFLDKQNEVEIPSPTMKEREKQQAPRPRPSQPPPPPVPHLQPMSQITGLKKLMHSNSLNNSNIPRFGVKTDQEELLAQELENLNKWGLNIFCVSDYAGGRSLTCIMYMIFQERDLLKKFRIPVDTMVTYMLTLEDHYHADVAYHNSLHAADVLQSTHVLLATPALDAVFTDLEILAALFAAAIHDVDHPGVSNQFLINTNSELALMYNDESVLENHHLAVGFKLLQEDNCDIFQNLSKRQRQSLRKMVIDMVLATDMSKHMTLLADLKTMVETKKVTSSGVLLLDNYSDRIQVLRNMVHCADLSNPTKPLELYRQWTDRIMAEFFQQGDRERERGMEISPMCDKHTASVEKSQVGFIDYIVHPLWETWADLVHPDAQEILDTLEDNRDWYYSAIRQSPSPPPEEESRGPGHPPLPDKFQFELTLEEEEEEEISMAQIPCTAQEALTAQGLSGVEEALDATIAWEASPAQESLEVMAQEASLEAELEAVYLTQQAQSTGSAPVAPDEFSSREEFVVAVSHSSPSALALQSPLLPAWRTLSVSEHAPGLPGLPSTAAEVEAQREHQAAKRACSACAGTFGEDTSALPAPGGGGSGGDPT
Assay: Inhibition of [3H]cAMP binding to recombinant human Phosphodiesterase 4AL (PDE4AL) in baculovirus expression system

Row | SMILES | Ki [µM]
35 | CC1CC(=O)NN=C1c1ccc(-n2ccnc2)cc1 (stereo not given) [CI-930] | > 50
36 | CCNc1ncn(Cc2ccc(OC)c(OC3CCCC3)c2)c2nc(C(C)C)nc1-2 | 3.9
37 | COc1ccc(Cn2cnc(N)c3nc(C(C)(C)COc4ccc(C(=O)O)cc4)nc2-3)cc1OC1CCCC1 | > 50
38 | COc1cccc(OC[C@H](C)c2nc3c(N)ncn(Cc4ccc(OC)c(OC5CCCC5)c4)c-3n2)c1 | 5.2

The remaining lines, values ahead:

Row | Ki [µM] | SMILES
39 | 0.103 | COC(=O)c1ccc(OCC(C)(C)c2nc3c(N)ncn(Cc4ccc(OC)c(OC5CCCC5)c4)c-3n2)cc1
40 | 0.155 | COc1ccc(Cn2cnc(N)c3nc(C(C)(C)COc4ccc(C(N)=O)cc4)nc2-3)cc1OC1CCCC1

Biological target: Phosphodiesterase 4 (Homo sapiens, UniProt P27815+Q08499+Q07343+Q08493)
Assay: Inhibition of [3H]cAMP binding to human lung Phosphodiesterase 4
Type: protein assay

Row | SMILES | Ki [µM]
41 | CCNc1ncn(Cc2ccc(OC)c(OC3CCCC3)c2)c2nc(C(C)C)nc1-2 | 0.436
42 | COc1ccc(Cn2cnc(N)c3nc(C(C)(C)COc4ccc(C(=O)O)cc4)nc2-3)cc1OC1CCCC1 | 5.23
43 | COc1cccc(OC[C@H](C)c2nc3c(N)ncn(Cc4ccc(OC)c(OC5CCCC5)c4)c-3n2)c1 | 1.47

The next lines start with the values.

Row | Ki [µM] | SMILES
44 | 0.0093 | COC(=O)c1ccc(OCC(C)(C)c2nc3c(N)ncn(Cc4ccc(OC)c(OC5CCCC5)c4)c-3n2)cc1
45 | 0.025 | COc1ccc(Cn2cnc(N)c3nc(C(C)(C)COc4ccc(C(N)=O)cc4)nc2-3)cc1OC1CCCC1
